Calls of active or inactive are those of the source.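 The calls were made as follows: active = falling-signal curve whose AC50 is at most twice the highest valid dose tested; inconclusive = flat fit showing 30 to 70% signal loss, or poor fit; inactive = the rest, including opposite-direction effects.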
System: not listed separately
Assay: HepG2 cell cytotoxicity, dose response, cytotoxicity control, CellTiter-Glo luminescence, dry powder, set 14 (AID 977616)
Details: HepG2 viability, CellTiter-Glo ATP luminescence, 72 h; at 12 µM (top of the series)
Outline: (§1)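 Test system: Wild-type HepG2 cells | Amount: 2000 HepG2 cells per well | Dosing: Compound tested at multiple concentrations (dose series) | Timing: Seeding 24 h pre-dose, 72 h exposure, 37 °C, 5% CO2 | Technique: CellTiter-Glo luminescence, reagent diluted 1:1 in PBS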

Row | SMILES | activity change, negative = cytotoxicity
1 | C[C@H](O)C#Cc1ccc2c(c1)O[C@@H](CN(C)Cc1ccc(-c3ccccc3)cc1)[C@@H](C)CN([C@H](C)CO)S2(=O)=O | -7.08% (inactive)

Same assay, conditions: HepG2 viability, CellTiter-Glo ATP luminescence, 72 h; at 26 µM (top of the series)

Row | SMILES | activity change, negative = cytotoxicity
2 | C[C@H](CO)N1C[C@H](C)[C@H](CN(C)Cc2ccc(-c3ccccc3)cc2)Oc2cc(C#C[C@@H](C)O)ccc2S1(=O)=O | 0.52% (inactive)
3 | C[C@@H](O)C#Cc1ccc2c(c1)O[C@@H](CN(C)S(=O)(=O)c1ccc(-c3ccccc3)cc1)[C@@H](C)CN([C@@H](C)CO)S2(=O)=O | -8.38% (inactive)
4 | CNC[C@@H]1Oc2cc(Br)ccc2S(=O)(=O)N([C@@H](C)CO)C[C@@H]1C | -25.9% (inactive)
5 | C[C@@H](O)C#Cc1ccc2c(c1)O[C@@H](CN(C)Cc1cccnc1)[C@@H](C)CN([C@@H](C)CO)S2(=O)=O | 2.57% (inactive)
6 | C[C@H]1CN([C@@H](C)CO)S(=O)(=O)c2ccc(Br)cc2O[C@H]1CN(C)Cc1ccc(-c2ccccc2)cc1 | 14.1% (inactive)
7 | CO[C@H]1CN(C)C(=O)c2ccc(NC(=O)c3ccc(F)cc3)cc2OC[C@H](C)N(C(=O)c2ccc(F)cc2)C[C@@H]1C | 11.6% (inactive)
8 | C[C@@H]1CN([C@H](C)CO)S(=O)(=O)c2ccc(C#C[C@@H](C)O)cc2O[C@@H]1CN(C)Cc1ccc(-c2ccccc2)cc1 | -8.68% (inactive)
9 | C[C@H](O)C#Cc1ccc2c(c1)O[C@H](CN(C)Cc1ccc(-c3ccccc3)cc1)[C@H](C)CN([C@@H](C)CO)S2(=O)=O | -13.4% (inactive)
10 | C[C@@H](O)C#Cc1ccc2c(c1)O[C@@H](CN(C)Cc1ccncc1)[C@@H](C)CN([C@@H](C)CO)S2(=O)=O | -6.07% (inactive)

System: HepG2 viability, CellTiter-Glo ATP luminescence, 72 h
Assay: as above
Details: not given
Outline: as §1

Row | SMILES | AC50
11 | COc1ccccc1-c1ccc(CN(C)C[C@@H]2Oc3cc(C#C[C@@H](C)O)ccc3S(=O)(=O)N([C@@H](C)CO)C[C@@H]2C)cc1 | 20.4 µM
12 | C[C@H](O)C#Cc1ccc2c(c1)O[C@@H](CN(C)Cc1ccc(-c3ccccc3)cc1)[C@H](C)CN([C@H](C)CO)S2(=O)=O | 19.2 µM
13 | C[C@@H](O)C#Cc1ccc2c(c1)O[C@H](CN(C)Cc1ccc(-c3ccccc3)cc1)[C@@H](C)CN([C@@H](C)CO)S2(=O)=O | 20 µM
14 | Cc1cccc(-c2ccc(CN(C)C[C@@H]3Oc4cc(C#C[C@@H](C)O)ccc4S(=O)(=O)N([C@@H](C)CO)C[C@@H]3C)cc2)c1 | 23.1 µM
15 | C[C@@H](O)C#Cc1ccc2c(c1)O[C@@H](CN(C)Cc1ccc(-c3cccc(Cl)c3)cc1)[C@@H](C)CN([C@@H](C)CO)S2(=O)=O | 25.4 µM
16 | COc1ccc(-c2ccc(CN(C)C[C@@H]3Oc4cc(C#C[C@@H](C)O)ccc4S(=O)(=O)N([C@@H](C)CO)C[C@@H]3C)cc2)cc1 | 20.2 µM
17 | C[C@@H](O)C#Cc1ccc2c(c1)O[C@@H](CN(C)Cc1ccc(-c3ccccc3Cl)cc1)[C@@H](C)CN([C@@H](C)CO)S2(=O)=O | 25.9 µM
18 | C[C@H](O)C#Cc1ccc2c(c1)O[C@H](CN(C)Cc1ccc(-c3ccccc3)cc1)[C@@H](C)CN([C@H](C)CO)S2(=O)=O | 21.2 µM
19 | C[C@@H]1CN([C@@H](C)CO)S(=O)(=O)c2ccc(C#C[C@@H](C)O)cc2O[C@H]1CN(C)Cc1ccc(-c2ccccc2)cc1 | 17.8 µM
20 | C[C@H](O)C#Cc1ccc2c(c1)O[C@@H](CN(C)Cc1ccc(-c3ccccc3)cc1)[C@@H](C)CN([C@@H](C)CO)S2(=O)=O | > 52 µM (inactive)
21 | C[C@H](O)C#Cc1ccc2c(c1)O[C@H](CN(C)Cc1ccc(-c3ccccc3)cc1)[C@@H](C)CN([C@@H](C)CO)S2(=O)=O | 4.56 µM
22 | C[C@@H](O)C#Cc1ccc2c(c1)O[C@@H](CN(C)Cc1ccc(-c3ccc(Cl)cc3)cc1)[C@@H](C)CN([C@@H](C)CO)S2(=O)=O | 21.6 µM
23 | C[C@H](O)C#Cc1ccc2c(c1)O[C@@H](CN(C)Cc1ccc(-c3ccccc3)cc1)[C@H](C)CN([C@@H](C)CO)S2(=O)=O | 19.7 µM
24 | COc1cccc(-c2ccc(CN(C)C[C@@H]3Oc4cc(C#C[C@@H](C)O)ccc4S(=O)(=O)N([C@@H](C)CO)C[C@@H]3C)cc2)c1 | 22.5 µM
25 | C[C@H]1CN([C@@H](C)CO)S(=O)(=O)c2ccc(-c3ccc(O)cc3)cc2O[C@H]1CN(C)Cc1ccc(-c2ccccc2)cc1 | > 52 µM (inactive)
